# Measured values taken from ChEMBL document CHEMBL4316593 (Eur J Med Chem, 2019).
# Calls of active or inactive are those of the source. The calls are words filed in the database; no cut-off is given here.
# Columns and labels:
# [1] = Inhibition of RTK/PI3K/AKT/mTOR signaling in human U87 cells assessed as up regulation of RPS14 gene expression at cytotoxic IC50 measured after 48 hrs relative to control; assay type: cell-based; settings: U-87MG ATCC
# Method in brief: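 U87 cells were exposed for 48 hrs at 37°C under 5% CO₂, with cisplatin and untreated controls, all in triplicate. RNA was isolated by the same protocol for every sample and expression profiled from mapped reads. Differential expression against untreated cells was called in DESeq2 (q-value < 0.05, fold change > 1.5).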
# U-87 MG [2] = assay: Induction of DNA damage in human U87 cells assessed as change in DTL gene expression at cytotoxic IC50 measured after 48 hrs […] relative to control; assay type: functional, U-87MG ATCC
# Method in brief: (§1)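 U87 expression profiling. Cells incubated 48hrs at 37°C, 5% CO₂ with the IC₅₀ concentration, alongside a cisplatin and an untreated control, in triplicate. RNA was isolated by one common protocol and profiled. DEGs were called with DESeq2 (q < 0.05, fold change > 1.5) and expressed as fold change versus untreated.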
# [3] = Inhibition of RTK/PI3K/AKT/mTOR signaling in human U87 cells assessed as up regulation of mesencephalic astrocyte derived neurotrophic factor gene expression at cytotoxic IC50 measured after 48 hrs relative to control; assay type: cell-based
# [4] = Inhibition of RTK/PI3K/AKT/mTOR signaling in human U87 cells assessed as up regulation of KDM5B gene expression at cytotoxic IC50 measured after 48 hrs relative to control; assay type: cell-based; settings: U-87MG ATCC
# Method in brief: (§2)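 Cells were exposed for 48hrs at 37°C in humidified 5% CO₂ to the compound at its previously determined IC₅₀, with Cisplatin at its IC₅₀ and an untreated negative control alongside. Each condition was run in triplicate. RNA was isolated from all samples by the same protocol. Genes were called differentially expressed by DESeq2 at q-value < 0.05 and fold change > 1.5.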
# [5] = Inhibition of RTK/PI3K/AKT/mTOR signaling in human U87 cells assessed as up regulation of PLD6 gene expression at cytotoxic IC50 measured after 48 hrs relative to control; assay type: cell-based; settings: U-87MG ATCC; method in brief: as §2
# [6] = Inhibition of RTK/PI3K/AKT/mTOR signaling in human U87 cells assessed as down regulation of FAM222A gene expression at cytotoxic IC50 measured after 48 hrs relative to control; assay type: cell-based; settings: U-87MG ATCC
# Method in brief: (§3)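 U87 cells grown in MEM with 10% FBS at 37°C, 5% CO2. Cells exposed to IC50 of test compound for 48 hrs, alongside untreated and cisplatin controls, each condition in triplicate. RNA isolated and profiled; differential expression called with DESeq2 (q-value < 0.05, fold change > 1.5), fold change versus untreated.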
# U-87 MG [7] = assay: Induction of apoptosis in human U87 cells assessed as change in ACTB gene expression at cytotoxic IC50 measured after 48 hrs […] relative to control; assay type: functional, U-87MG ATCC; method in brief: as §3
# [8] = Inhibition of RTK/PI3K/AKT/mTOR signaling in human U87 cells assessed as up regulation of RHOA gene expression at cytotoxic IC50 measured after 48 hrs relative to control; assay type: cell-based; settings: U-87MG ATCC; method in brief: as §2
# U-87 MG [9] = assay: Cell cycle arrest in human U87 cells assessed as change in CDK1 gene expression at cytotoxic IC50 measured after 48 hrs […] relative to control; assay type: functional, U-87MG ATCC; method in brief: as §1
# [10] = Inhibition of RTK/PI3K/AKT/mTOR signaling in human U87 cells assessed as up regulation of macrophage stimulating 1 receptor gene expression at cytotoxic IC50 measured after 48 hrs relative to control; assay type: cell-based
# U-87 MG [11] = assay: Induction of apoptosis in human U87 cells assessed as change in CAPN1 gene expression at cytotoxic IC50 measured after 48 hrs […] relative to control; assay type: functional, U-87MG ATCC; method in brief: as §3
# U-87 MG [12] = assay: Cell cycle arrest in human U87 cells assessed as accumulation at G1 phase at cytotoxic IC50 measured after 48 hrs by propidium iodide staining based fluorescence cell imaging analysis (reference value: 39.7%); assay type: functional, U-87MG ATCC
# Method in brief: (§4)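 Cell cycle by PI staining. Cells seeded at 1×10^6 and grown overnight at 37°C, 5% CO₂, then exposed for 48hrs at their IC₅₀ concentration, with DMSO and cisplatin controls. Cells were trypsinized, washed in cold PBS and fixed in 70% ethanol at 4°C for 30 min. They were stained with PI in Triton X-100/RNase for 15 min at 37°C and imaged by fluorescence microscopy. Reported as mean ± S.E.M of triplicates.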
# [13] = Inhibition of RTK/PI3K/AKT/mTOR signaling in human U87 cells assessed as down regulation of NLRC5 gene expression at cytotoxic IC50 measured after 48 hrs relative to control; assay type: cell-based; settings: U-87MG ATCC; method in brief: as §2
# [14] = Inhibition of RTK/PI3K/AKT/mTOR signaling in human U87 cells assessed as up regulation of ras homolog family member Q gene expression at cytotoxic IC50 measured after 48 hrs relative to control; assay type: cell-based; settings: U-87MG ATCC
# [15] = Inhibition of RTK/PI3K/AKT/mTOR signaling in human U87 cells assessed as up regulation of keratinocyte associated protein 3 gene expression at cytotoxic IC50 measured after 48 hrs relative to control; assay type: cell-based
# U-87 MG [16] = assay: Cell cycle arrest in human U87 cells assessed as change in YWHAG gene expression at cytotoxic IC50 measured after 48 hrs […] relative to control; assay type: functional, U-87MG ATCC; method in brief: as §1
# LN-229 [17] = assay: Cell cycle arrest in human LN229 cells assessed as decrease in accumulation at G2/M-phase at cytotoxic IC50 measured after 48 hrs by propidium iodide staining based fluorescence cell imaging analysis; assay type: functional; method in brief: as §4
# [18] = Inhibition of RTK/PI3K/AKT/mTOR signaling in human U87 cells assessed as down regulation of TSPAN33 gene expression at cytotoxic IC50 measured after 48 hrs relative to control; assay type: cell-based; settings: U-87MG ATCC; method in brief: as §2
# U-87 MG [19] = assay: Induction of apoptosis in human U87 cells assessed as change in GADD45B gene expression at cytotoxic IC50 measured after 48 hrs […] relative to control; assay type: functional, U-87MG ATCC; method in brief: as §3
# [20] = Inhibition of RTK/PI3K/AKT/mTOR signaling in human U87 cells assessed as down regulation of ZMAT2 gene expression at cytotoxic IC50 measured after 48 hrs relative to control; assay type: cell-based; settings: U-87MG ATCC; method in brief: as §2
# [21] = Inhibition of RTK/PI3K/AKT/mTOR signaling in human U87 cells assessed as down regulation of USP47 gene expression at cytotoxic IC50 measured after 48 hrs relative to control; assay type: cell-based; settings: U-87MG ATCC; method in brief: as §2
# U-87 MG [22] = assay: Cell cycle arrest in human U87 cells assessed as change in CREBBP gene expression at cytotoxic IC50 measured after 48 hrs […] relative to control; assay type: functional, U-87MG ATCC; method in brief: as §1
# LN-229 [23] = assay: Induction of oxidative stress in human LN229 cells assessed as increase in redox level at cytotoxic IC50 measured after 5 hrs by H2DCFDA dye based fluorescence assay relative to control; assay type: functional, cell-based
# Method in brief: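 Cells grown overnight, exposed to IC50 for 5 hrs at 37°C with negative, positive (H2O2) and blank controls, plus solvent baseline. Pelleted, loaded with 2 µM H2DCFDA for 30 min at 37°C, washed, resuspended in warm medium, 20 min at room temperature. Fluorescence read at ex 485/em 535 nm.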
# [24] = Inhibition of RTK/PI3K/AKT/mTOR signaling in human U87 cells assessed as down regulation of CCDC186 gene expression at cytotoxic IC50 measured after 48 hrs relative to control; assay type: cell-based; settings: U-87MG ATCC; method in brief: as §3
# U-87 MG [25] = assay: Induction of apoptosis in human U87 cells assessed as change in ITPR2 gene expression at cytotoxic IC50 measured after 48 hrs […] relative to control; assay type: functional, U-87MG ATCC; method in brief: as §3
compound,measurement,setting,value
CC(=O)C(=NNc1ccccc1C#N)C(C)=O,log2FC,[1],0.607
same,fold change (FC),U-87 MG [2],1.519
same,log2FC,[3],0.684
same,log2FC,[4],0.553
same,log2FC,[5],1.77
same,log2FC,[6],-1.4
same,log2FC,U-87 MG [7],-1.876
same,log2FC,[8],0.32
same,fold change (FC),U-87 MG [9],1.569
same,log2FC,[10],0.723
same,log2FC,U-87 MG [11],0.8843
same,Activity,U-87 MG [12],47.7%
same,log2FC,[13],-1.26
same,log2FC,[14],0.702
same,log2FC,[15],1.03
same,fold change (FC),U-87 MG [16],-0.7503
same,Activity,LN-229 [17],Active
same,log2FC,[18],-0.666
same,log2FC,U-87 MG [19],-2.899
same,log2FC,[20],-0.716
same,log2FC,[21],-0.615
same,fold change (FC),U-87 MG [22],-1.086
same,Activity,LN-229 [23],inactive
same,log2FC,[24],-0.865
same,log2FC,U-87 MG [25],-3.745
